Measurements pooled from the literature.
Compare with care: the assays were run in different laboratories.
ST14: Suppressor of tumorigenicity 14 protein (ST14, Homo sapiens, UniProt Q9Y5Y6)
CDK2 with cyclin A2: Cyclin-dependent kinase 2, with cyclin A2 (CDK2, Homo sapiens, UniProt P24941)

`CNc1ncc2c(/C=C/C(=O)N3CCC(OC)CC3)nn(Cc3cccc(C(F)(F)F)c3)c2n1` has a remaining activity of 100% (Serine/threonine-protein kinase VRK1 (VRK1, Homo sapiens, UniProt Q99986); enzyme activity; inhibitor; radiometric; 1 µM).
The remaining binding of `C=CC(=O)N1CCC(COCC(=O)N2CCN(c3nc(-c4cnc(N)nc4C(F)F)nc(N4CCOC[C@@H]4C)n3)CC2)CC1` is reported as 77% (ALK tyrosine kinase receptor (ALK, Homo sapiens, UniProt Q9UM73, L1196M); binding; competition with immobilised ligand; 1 µM).
For `CC1([C@H](NC(=O)[C@H](Cc2cscn2)NC(=O)CCc2ccccc2)C(=O)N[C@@H](CCCNC(=N)N)C(=O)c2nc3ccccc3s2)CC1`, the remaining activity was 69% (ST14; enzyme activity; inhibitor; 0.1 µM).
For `Cc1cc([C@@H](C)Nc2ccccc2C(=O)O)c2nc(N3CCC(F)(F)CC3)c(C#N)c(=O)n2c1`, the remaining binding was 100% (Mitogen-activated protein kinase 10 (MAPK10, Homo sapiens, UniProt P53779); binding; competition with immobilised ligand; 1 µM).
`N=C(N)NCCC[C@H](NC(=O)[C@H](Cc1ccc2ccccc2c1)NC(=O)[C@H](Cc1cscn1)NC(=O)CCc1ccccc1)C(=O)c1nc2ccccc2s1` has a remaining activity of 8% (ST14; enzyme activity; inhibitor; 0.1 µM).
With `CNC(=O)c1cc(Oc2ccc(NC(=O)Nc3ccc(Cl)c(C(F)(F)F)c3)cc2)ccn1` the inhibition was 43.1% (CDK2 with cyclin A2; enzyme activity; inhibitor; 20 nM).
For `COc1cc(-c2cncc3c2CN(C)Cc2cc(N4CCNCC4)ccc2-3)cc(OC)c1OC`, the remaining activity was 92% (Serine/threonine-protein kinase D3 (PRKD3, Homo sapiens, UniProt O94806); enzyme activity; inhibitor; 1 µM).
The remaining activity of `N=C(N)NCCC[C@H](NC(=O)[C@@H](NC(=O)[C@H](Cc1cscn1)NC(=O)CCc1ccccc1)C1CC1)C(=O)c1nc2ccccc2s1` is reported as 90% (ST14; enzyme activity; inhibitor; 0.1 µM).
For `CC(=O)Nc1c(N)nc(SCC(=O)NN)[nH]c1=O`, the inhibition was 73% (CDK2 with cyclin A2; enzyme activity; inhibitor; 1 µM).
